From PMC8444931 (Clinical and Translational Science, 2021)

Tests used:
[1] = biological target: JAK1 (Homo sapiens, UniProt P23458); assay: biochemical
[2] = biological target: JAK2 (Homo sapiens, UniProt O60674); assay: biochemical
[3] = biological target: T1, Tyk2 (Homo sapiens, UniProt P29597); assay: biochemical
T1 sequence (P29597 897-1176 limits assumed): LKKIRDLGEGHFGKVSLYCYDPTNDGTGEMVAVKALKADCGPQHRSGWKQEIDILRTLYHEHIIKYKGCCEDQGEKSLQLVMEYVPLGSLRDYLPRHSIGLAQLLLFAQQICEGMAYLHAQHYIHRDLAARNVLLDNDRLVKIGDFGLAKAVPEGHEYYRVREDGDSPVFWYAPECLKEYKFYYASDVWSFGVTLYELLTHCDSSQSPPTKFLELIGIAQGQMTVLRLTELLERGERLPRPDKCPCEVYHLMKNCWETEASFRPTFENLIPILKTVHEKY

[4] = tested on: cytokine‐induced STAT6 phosphorylation; assay: cytokine‐induced STAT6 phosphorylation in bronchial epithelial cell lines; type: cell-based; settings: data on file, Theravance Biopharma
[5] = tested on: JAK; assay: cell‐based assays of JAK inhibition; settings: Homo sapiens, Epithelial cell, read-out: most potent half‐maximal JAK inhibition (IC50) in a cell‐based assay
[6] = human plasma protein binding; type: in vitro ADME
[7] = phase I part A; type: in vivo, human; settings: for TEAE Cough / TEAE Dizziness / TEAE Headache / TEAE related to nezulcitinib / Total participants with TEAEs: part A
How it was run: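 Healthy adults aged 18–50 (BMI 18–32 kg/m^2, FEV1 ≥80% predicted) in a double-blind, randomized, placebo-controlled single ascending dose study. Three cohorts of 8 (6 active, 2 placebo) got one nebulized dose of 1, 3 or 10 mg or placebo; a sentinel pair was dosed ≥24 h first. TEAEs were coded by MedDRA, with follow-up 1 week (±2 days) post-dose.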

[8] = phase I part B; type: in vivo, human
How it was run: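 Double-blind, randomized, placebo-controlled multiple ascending dose study in healthy adults aged 18–50 (FEV1 ≥80% predicted). Three cohorts of 10 (8 active, 2 placebo) got nebulized 1, 3 or 10 mg or placebo once daily for 7 days, staying in residence through day 9. Monitoring covered exams, vital signs, 12-lead ECGs, spirometry, clinical labs and MedDRA-coded TEAEs; follow-up came 1 week (±2 days) after the last dose.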

[9] = phase I part A plasma pharmacokinetics; type: in vivo, human; settings: for Tmax / AUC(0-t) / Cmax / Vd/F: human, plasma, inhaled or intranasal
How it was run: (§1)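 Healthy adults got a single nebulized dose (1, 3 or 10 mg). Blood and urine were sampled predose and over 72 h postdose. Plasma and urine PK parameters were estimated per participant and summarized as geometric mean (CV%). Urinary excretion was expressed as cumulative percentage of administered dose.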

[10] = phase I part A urine pharmacokinetics; type: in vivo, human; settings: geometric mean (CV%)
How it was run: as §1

[11] = phase I part B plasma pharmacokinetics; type: in vivo, human; settings: for DN AUCtau / DN Cmax,ss: dose normalized; for DN AUCtau / DN Cmax,ss / Ctrough,ss: geometric mean (geometric CV%); for AUC / Cmax / Tmax: human, inhaled; for AUC / Cmax / Tmax / Ctrough,ss: plasma
How it was run: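 Healthy adults got nebulized 1, 3 or 10 mg once daily for 7 days. Serial blood was drawn through 24 h after the day-1 dose and from predose through 48 h after the day-7 dose; troughs were drawn predose on days 3–6. Day-7 parameters, including dose-normalized values, were given as geometric mean (geometric CV%). Accumulation ratios were AUCtau/day-1 AUC0-24 and Cmax,ss/day-1 Cmax.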

[12] = type: physicochemical; settings: PARI eFlow nebulizer, dose range 0.1–10 mg
[13] = metabolism in dog lung S9 fractions; type: in vitro ADME; settings: dog lung S9 fortified with 3'‐phosphate‐5'‐phosphosulfate; data on file
[14] = metabolism in rat lung S9; type: in vitro ADME; settings: data on file
[15] = metabolism in human lung S9; type: in vitro ADME; settings: data on file
[16] = metabolite identification in rat hepatocytes; type: in vitro ADME
[17] = metabolite identification in dog hepatocytes; type: in vitro ADME
[18] = metabolite identification in human hepatocytes; type: in vitro ADME
[19] = elimination in the rat; type: in vivo; settings: preclinical data
[20] = tested on: COVID‐19; settings: in combination with remdesivir, patients with COVID‐19; cited from earlier work
[21] = tested on: COVID‐19; settings: phase III RUXCOVID study; cited from earlier work
[22] = all nezulcitinib doses, Total (n = 18)
[23] = single inhaled dose 1 mg (n = 6)
[24] = single inhaled dose 3 mg (n = 6)
[25] = single inhaled dose 10 mg (n = 6)
[26] = one participant, 10 mg, part B, by day 9, deemed not related to study drug
[27] = part B, 1 mg once daily for 7 days (n = 8)
[28] = part B, 3 mg once daily for 7 days (n = 8)
[29] = part B, 10 mg once daily for 7 days (n = 8)
[30] = part B, all nezulcitinib doses, Total (n = 24)

Chain of JAK2 (O60674 849-1124 limits assumed): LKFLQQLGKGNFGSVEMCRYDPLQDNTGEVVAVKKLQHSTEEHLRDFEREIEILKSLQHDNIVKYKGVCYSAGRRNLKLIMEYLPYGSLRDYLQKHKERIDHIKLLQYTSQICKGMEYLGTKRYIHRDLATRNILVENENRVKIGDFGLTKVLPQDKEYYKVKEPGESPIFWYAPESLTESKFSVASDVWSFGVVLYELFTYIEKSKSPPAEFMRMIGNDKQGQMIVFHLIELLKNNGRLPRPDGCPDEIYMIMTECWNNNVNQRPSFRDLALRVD
Chain of JAK1 (P23458 875-1153 limits assumed): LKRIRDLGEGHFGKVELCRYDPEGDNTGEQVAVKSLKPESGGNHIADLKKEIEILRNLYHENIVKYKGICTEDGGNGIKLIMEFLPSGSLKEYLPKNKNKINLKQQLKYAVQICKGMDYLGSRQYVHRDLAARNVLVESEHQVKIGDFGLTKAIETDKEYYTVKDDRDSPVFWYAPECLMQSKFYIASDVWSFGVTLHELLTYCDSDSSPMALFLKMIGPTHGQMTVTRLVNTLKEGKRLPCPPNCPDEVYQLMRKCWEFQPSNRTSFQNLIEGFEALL

For CCc1cc(O)ccc1-c1ccc2c(-c3nc4c([nH]3)CN(C(C)C)[C@H](C(=O)N3CC(N(C)C)C3)C4)n[nH]c2c1 [Nezulcitinib], the Ki [1] was 0.0501 nM, the Ki [2] was 0.0251 nM and the Ki [3] was 0.631 nM. For the same molecule, the “inhibition of cytokine‐induced STAT6 phosphorylation” value [4] was “inhibits”, the IC50 [5] was 12.6 nM and the fraction unbound [6] was 0.019. For the same molecule, the “TEAE Cough” value [7, 22] was 2 (11) n (%), the “TEAE Dizziness” value [7, 22] was 2 (11) n (%) and the “TEAE Headache” value [7, 22] was 1 (6) n (%). For the same molecule, the “TEAE related to nezulcitinib” value [7, 22] was 0 n (%), the “Total participants with TEAEs” value [7, 22] was 6 (33) n (%) and the “TEAE Cough” value [7, 23] was 1 (17) n (%). For the same molecule, the “TEAE Dizziness” value [7, 23] was 1 (17) n (%), the “TEAE Headache” value [7, 23] was 1 (17) n (%) and the “TEAE related to nezulcitinib” value [7, 23] was 0 n (%). For the same molecule, the “Total participants with TEAEs” value [7, 23] was 4 (67) n (%), the “TEAE Cough” value [7, 24] was 0 n (%) and the “TEAE Dizziness” value [7, 24] was 0 n (%). The “TEAE Headache” value [7, 24] was 0 n (%), the “TEAE related to nezulcitinib” value [7, 24] was 0 n (%) and the “Total participants with TEAEs” value [7, 24] was 0 n (%). For the same molecule, the “TEAE Cough” value [7, 25] was 1 (17) n (%), the “TEAE Dizziness” value [7, 25] was 1 (17) n (%) and the “TEAE Headache” value [7, 25] was 0 n (%). The “TEAE related to nezulcitinib” value [7, 25] was 0 n (%), the “Total participants with TEAEs” value [7, 25] was 2 (33) n (%) and the tolerability ([7]; single inhaled dose, healthy participants) was “generally well‐tolerated”. For the same molecule, the “alanine aminotransferase (ALT) elevation” value [8, 26] was 3.8 × ULN, the “aspartate aminotransferase (AST) elevation” value [8, 26] was “approximately 2.8 × ULN” and the “Moderate or severe TEAEs” value [8, 27] was 0 n (%). For the same molecule, the “TEAE Cough” value [8, 27] was 0 n (%), the “TEAE Dizziness” value [8, 27] was 1 (13) n (%) and the “TEAE Headache” value [8, 27] was 1 (13) n (%). For the same molecule, the “TEAE Lethargy” value [8, 27] was 1 (13) n (%), the “TEAE Medical device site reaction” value [8, 27] was 0 n (%) and the “TEAE related to nezulcitinib” value [8, 27] was 0 n (%). The “Total participants with TEAEs” value [8, 27] was 4 (50) n (%), the “Moderate or severe TEAEs” value [8, 28] was 0 n (%) and the “TEAE Cough” value [8, 28] was 2 (25) n (%). The “TEAE Dizziness” value [8, 28] was 1 (13) n (%), the “TEAE Headache” value [8, 28] was 3 (38) n (%) and the “TEAE Lethargy” value [8, 28] was 0 n (%). For the same molecule, the “TEAE Medical device site reaction” value [8, 28] was 0 n (%), the “TEAE related to nezulcitinib” value [8, 28] was 0 n (%) and the “Total participants with TEAEs” value [8, 28] was 3 (38) n (%). The “Moderate or severe TEAEs” value [8, 29] was 2 (25) n (%), the “TEAE Cough” value [8, 29] was 3 (38) n (%) and the “TEAE Dizziness” value [8, 29] was 1 (13) n (%). The “TEAE Headache” value [8, 29] was 0 n (%), the “TEAE Lethargy” value [8, 29] was 0 n (%) and the “TEAE Medical device site reaction” value [8, 29] was 1 (13) n (%). The “TEAE related to nezulcitinib” value [8, 29] was 1 (13) n (%), the “Total participants with TEAEs” value [8, 29] was 6 (75) n (%) and the “TEAE Cough” value [8, 30] was 5 (21) n (%). The “TEAE Dizziness” value [8, 30] was 3 (13) n (%), the “TEAE Headache” value [8, 30] was 4 (17) n (%) and the “TEAE Lethargy” value [8, 30] was 1 (4) n (%). The “TEAE Medical device site reaction” value [8, 30] was 1 (4) n (%), the “TEAE related to nezulcitinib” value [8, 30] was 1 (4) n (%) and the “Total participants with TEAEs” value [8, 30] was 13 (54) n (%). The “changes from baseline in vital sign and ECG assessments” value ([8]; parts A and B) was “No clinically significant changes”, the “severe or serious AEs” value ([8]; parts A and B) was “No severe or serious AEs” and the tolerability ([8]; single daily doses up to 10 mg for 7 days, healthy participants) was “generally well‐tolerated”. It also gave a Tmax [9] of ~1 h, an AUC(0-t) ([9]; 1 mg) of 18.7 ng·h/mL and a Cmax ([9]; 1 mg) of 5.5 ng/mL. It also gave a Vd/F ([9]; 1 mg) of 1390 L, an AUC(0-t) ([9]; 3 mg) of 45.2 ng·h/mL and a Cmax ([9]; 3 mg) of 13.8 ng/mL. The Tmax ([9]; 3 mg) was 1 h, the Vd/F ([9]; 3 mg) was 2300 L and the AUC(0-t) ([9]; 10 mg) was 157 ng·h/mL. It also gave a Cmax ([9]; 10 mg) of 47.3 ng/mL, a Tmax ([9]; 10 mg) of 1 h and a Vd/F ([9]; 10 mg) of 2200 L. The “dose proportionality of plasma exposures (Cmax and AUC0‐t)” value ([9]; part A, single dose 1, 3, 10 mg) was “increased proportionally”, the “Cum%Dose (cumulative percentage of administered dose excreted)” value ([10]; single inhaled dose 1 mg) was 0.97 (38.3) % and the “Cum%Dose (cumulative percentage of administered dose excreted)” value ([10]; single inhaled dose 3 mg) was 0.72 (17.5) %. The “Cum%Dose (cumulative percentage of administered dose excreted)” value ([10]; single inhaled dose 10 mg) was 0.84 (41.6) %, the “DN AUCtau” value ([11]; part B day 7, 1 mg once daily) was 21.0 (25.7) ng•h/ml/mg and the “DN Cmax,ss” value ([11]; part B day 7, 1 mg once daily) was 5.6 (24.1) ng/ml/mg. The “DN AUCtau” value ([11]; part B day 7, 3 mg once daily) was 17.2 (32.5) ng•h/ml/mg, the “DN Cmax,ss” value ([11]; part B day 7, 3 mg once daily) was 5.9 (42.6) ng/ml/mg and the “DN AUCtau” value ([11]; part B day 7, 10 mg once daily) was 17.8 (65.0) ng•h/ml/mg. For the same molecule, the “DN Cmax,ss” value ([11]; part B day 7, 10 mg once daily) was 5.0 (46.4) ng/ml/mg, the AUC ([11]; 1 mg) was 21 ng·h/mL and the Cmax ([11]; 1 mg) was 5.6 ng/mL. The Tmax ([11]; 1 mg) was 1 h, the AUC ([11]; 3 mg) was 51.6 ng·h/mL and the Cmax ([11]; 3 mg) was 17.6 ng/mL. For the same molecule, the Tmax ([11]; 3 mg) was 1 h, the AUC ([11]; 10 mg) was 178 ng·h/mL and the Cmax ([11]; 10 mg) was 49.6 ng/mL. The Tmax ([11]; 10 mg) was 1 h, the “dose proportionality of plasma exposures (Cmax and AUC0–t)” value ([11]; part B, 7 days of once‐daily dosing 1, 3, 10 mg) was “increased proportionally” and the “time to steady‐state plasma concentrations” value ([11]; part B, once‐daily dosing, from daily plasma trough concentrations) was ≤ 4 days. The “Ctrough,ss” value ([11]; part B day 7, 1 mg once daily) was 0.2 (29.5) ng/ml, the “Ctrough,ss” value ([11]; part B day 7, 3 mg once daily) was 0.3 (39.0) ng/ml and the “Ctrough,ss” value ([11]; part B day 7, 10 mg once daily) was 1.1 (83.6) ng/ml. For the same molecule, the “emitted fine particle dose, of the nominal dose” value [12] was 40%, the “metabolic stability in lung S9” value [13] was “extensive conversion to the sulfation product” and the “metabolic stability in lung S9” value [14] was “relatively stable”. The “metabolic stability in lung S9” value [15] was “relatively stable”, the primary metabolite [16] was “sulfation product” and the primary metabolite [17] was “sulfation product”. For the same molecule, the primary metabolite [18] was “an oxidation, methylation, and glucuronidation product” and the “amount eliminated in the urine and bile as unchanged compound” value [19] was “minor amount”.

For CCS(=O)(=O)N1CC(CC#N)(n2cc(-c3ncnc4[nH]ccc34)cn2)C1 [baricitinib], the recovery time [20] is listed as “significantly shortened recovery time”.

For N#CC[C@H](C1CCCC1)n1cc(-c2ncnc3[nH]ccc23)cn1 [ruxolitinib], the primary end point [21] is listed as “did not meet its primary end point”.
